Screens from PubChem BioAssay.
NR2E3 ag-1 – inhibitors of NR2E3-RetCOR corepressor binding, primary screen, NR2E3 agonist project, biochemical, TR-FRET, GST-NR2E3, biotin-RetCOR. inhibition of corepressor binding, % at 4.78 µM. Photoreceptor-specific nuclear receptor (Homo sapiens), Q9Y5X4. AID 2300, 2010. 1536-well. 0.12% of 320,000 active;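 active means percent inhibition above the cutoff of mean plus 3 SD of all tested compounds, set per screening campaign, cut at about 20% in these data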
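Test system – NR2E3–RetCOR corepressor complex · Quantity – NR2E3 fusion 1.35 nM · Buffer or medium – Tris pH 7.5 · Incubation – Compound–protein incubation for 5 h at 4 °C · Technique – TR-FRET, Eu(K)-anti-GST donor, streptavidin-D2 acceptor, ex 340, em 617/671 nm · Evaluation – percent inhibition of 671/617 nm emission ratio versus biotin and DMSO controls · Plate – 1536-well format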
NR2E3 ag-2 – NR2E3 agonists in two-hybrid cells, primary screen, cell-based, luminescence, CHO-S, Gal4-NCOR/VP16-NR2E3. Photoreceptor-specific nuclear receptor (Homo sapiens), Q9Y5X4. luciferase. inhibition of corepressor binding, % at 3.98 µM. 0.35% of 360,000 active;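 active means inhibition above the mean of all tested compounds plus 3 SD, cut at about 70% in these data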;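 further: higher means lower luciferase signal from less NR2E3 corepressor binding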
PG9 binder – binders of HIV-1 gp120 antibody PG9, primary screen, biochemical, TR-FRET; TR-FRET gp120-PG9 antibody binding; inhibition, % at 6.7 µM; AID 624416, 2012; HIV-1 gp120 / PG9 antibody interaction; 0.43% of 360,000 active; in the data active means inhibition above about 8.5%
Rev-erbA mod – modulators of Rev-erb alpha DNA binding, primary screen, biochemical, FITC-DNA, fluorescence polarization, uHTS | activity, % at 10 µM | 0.79% of 370,000 active | Rev-erbα–FITC-DNA binding, 90 min;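 active means activity above about 14%, limit read from the data; passing the limit was not always enough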
Target sequence (P20393 whole entry, looked up): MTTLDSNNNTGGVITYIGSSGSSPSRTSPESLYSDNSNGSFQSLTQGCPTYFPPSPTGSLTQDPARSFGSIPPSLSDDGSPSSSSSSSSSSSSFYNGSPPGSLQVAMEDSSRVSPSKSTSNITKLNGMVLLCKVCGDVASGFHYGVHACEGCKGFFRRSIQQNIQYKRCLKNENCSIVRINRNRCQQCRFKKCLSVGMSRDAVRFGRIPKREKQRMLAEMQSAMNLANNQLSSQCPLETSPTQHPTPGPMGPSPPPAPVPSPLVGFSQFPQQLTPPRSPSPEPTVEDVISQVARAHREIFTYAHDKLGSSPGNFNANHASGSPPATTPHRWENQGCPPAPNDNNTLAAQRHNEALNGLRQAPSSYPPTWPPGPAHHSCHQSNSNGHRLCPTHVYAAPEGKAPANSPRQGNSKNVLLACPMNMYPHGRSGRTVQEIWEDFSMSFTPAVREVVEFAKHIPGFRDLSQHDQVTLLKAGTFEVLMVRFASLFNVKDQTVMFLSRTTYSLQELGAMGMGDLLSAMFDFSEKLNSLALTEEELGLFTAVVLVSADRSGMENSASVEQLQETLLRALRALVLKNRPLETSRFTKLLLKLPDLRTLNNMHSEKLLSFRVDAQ
Rev-erbA confirm – modulators of Rev-erb alpha DNA binding, confirmation, biochemical, FITC-DNA, fluorescence polarization, single point; shares compounds with Rev-erbA mod; 90 min; activation, % at 25 µM; 61% of 3,000 active; AID 1259319, 2017;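 active means activation at or above a set limit, or at least 3 SD above the negative control mean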
RORg counter – modulation of RORgamma DNA binding, dose response, counter-screen for Rev-erb alpha modulator project, biochemical, fluorescence polarization, FITC-DNA; shares compounds with Rev-erbA mod; purified RORgamma protein-FITC-DNA binding; IC50, µM; 8% of 910 active; AID 1259320, 2017;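 active means Compounds whose fitted half-maximal concentration for disrupting protein-DNA binding is below 10 micromolar; the record names Rev-erb in its text, so the target is in doubt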
A number is an active result; 0 = inactive; - = not tested or not shown. The list is not random: actives were taken first. Their share in the collection is about 1.5%.

SMILES	NR2E3 ag-1	NR2E3 ag-2	PG9 binder	Rev-erbA mod	Rev-erbA confirm	others
O=S(=O)(c1ccccc1)c1nnn2c1nc(NC1CCN(Cc3ccccc3)CC1)c1ccccc12	0	0	0	47.5	0
Cc1ccc(NC(=O)c2cc(-c3ccc4c(c3)OCO4)on2)cc1	0	0	0	0	-
C/C(=N\NC(=O)c1ccccc1-n1cccc1)c1ccccn1	-	0	0	0	-
Cc1cc(C)nc(NC(=S)Nc2ccc(Br)cc2Cl)c1	0	0	0	0	-
O=C(Nc1nnc(-c2ccccc2F)s1)C1CCN(S(=O)(=O)c2ccc(Cl)cc2)CC1	0	0	0	33	0
Cc1nn2c(N3CCOCC3)cc(C(C)(C)C)nc2c1-c1ccc(Cl)cc1	-	0	0	30	0
CSc1nnc2c3cc(F)ccc3n(Cc3ccccc3)c2n1	0	0	0	59.3	47.3	RORg counter=0
COC(=O)c1c(NC(=O)c2ccccc2)sc(C(=O)c2ccccc2)c1C	0	0	0	27	0
COc1ccc(OC)c(-c2cc(C(=O)Nc3cc(C)on3)no2)c1	0	0	0	21.3	0
COc1ccc(-c2sc3cc4c(cc3c2-c2ccc3c(c2)OCCO3)OCO4)cc1	-	0	0	17.8	0
O=C(c1cc(Cl)cc(Cl)c1)N1CC[C@H]2[C@H](CCCN2Cc2ccc(F)cc2)C1	-	-	-	0	-
COC(=O)C1=C[C@@H]([C@@H](C)[C@H](OC)c2ccccc2Br)[C@@H]2OCCC[C@H]12	-	-	-	0	-
CCOc1ccc(-c2nc(S(=O)(=O)c3ccccc3)c(NC)o2)cc1	0	0	0	46.7	0
Cc1noc(C)c1C(=O)Nc1nc(-c2cc(F)ccc2F)cs1	-	0	0	0	-
CCc1cc(=O)oc2c(C)c(OCC(=O)NCc3ccccn3)ccc12	0	0	0	30	23
Cc1ccc(S(=O)(=O)N2CCCC2c2cccc3[nH]cc(C)c23)cc1 (stereo not given)	-	-	-	0	-
COc1cccc2cc(C(=O)NCc3ccc(Cl)cc3)c(=O)oc12	0	0	0	21.1	0
CCn1ccnc1[C@@H]1C[C@H]2CN(Cc3ccccc3OC)C(=O)[C@]23CCCN13	0	0	0	25	0
C=CCNC(=O)c1ccc(-c2nc(-c3ccc(Cl)cc3Cl)cs2)cc1	0	0	0	31.4	44.3	RORg counter=0
CCCn1c(N)c(C(=O)CSc2nc3ccccc3c(=O)n2Cc2ccccc2)c(=O)[nH]c1=O	0	0	0	74	61
O=C(NN1C(=O)/C(=C\c2ccc(O)c([N+](=O)[O-])c2)SC1=S)c1ccccc1Cl	0	0	0	28	0
CCOc1ccc(CNC(=O)Cn2c(=O)c3cccn3c3ccccc32)cc1	0	0	0	39	24
COc1nc(-c2ccccc2)ccc1-c1noc(-c2ccccc2F)n1	0	0	0	29	0
Cc1ccc(C(=O)Oc2ccc(-c3nccc(-c4ccccn4)n3)cc2)cc1	0	0	0	20	0
O=C(NC(=S)Nc1ccc2oc(-c3ccncc3)nc2c1)c1ccccc1F	0	0	0	37.1	0
SMILES	NR2E3 ag-1	NR2E3 ag-2	PG9 binder	Rev-erbA mod	Rev-erbA confirm	others
CCCCNS(=O)(=O)/C=C/c1cc2c(cc1CNC(=O)OC(C)(C)C)OCO2	-	-	-	0	-
COCCn1c(C)cc(C(=O)CSc2nc3ccccc3c(=O)[nH]2)c1C	0	0	0	0	-
O=C(Nc1ccc2c(c1)C(=O)NC2=O)c1ccc2ncsc2c1	0	0	0	57	54	RORg counter=6
COc1ccc(S(=O)(=O)N2CCN(c3ncccn3)CC2)cc1	0	0	0	0	-
CCc1ccccc1N(C)S(=O)(=O)c1ccc2[nH]cc(C(=O)N3CCc4ccccc43)c(=O)c2c1	0	0	0	45	27
c1ccc(-c2nnc3sc(-c4ccncc4)nn23)cc1	0	0	0	0	-
COc1nc(-c2ccccc2)ccc1-c1noc(-c2cccnc2)n1	0	0	0	35	0
CCOC(=O)c1cc(-c2cc3ccccc3o2)nc2c1c(=O)[nH]c(=O)n2CCOC	0	0	0	27.2	0
Cc1cnn(-c2ccccc2)c1NC(=O)COCc1ccccc1	-	-	-	0	-
Cn1c(=O)c2cc(S(=O)(=O)N3CCN(c4ccccc4Cl)CC3)ccc2n(C)c1=O	-	-	-	0	-
N#C/C(=C/c1ccc(N2CCOCC2)o1)C(=O)Nc1ccccc1	-	0	0	53.4	26.0
CCOC(=O)[C@@]12CCCC3=C1N(CCC3)C(=O)[C@H]2CC(=O)NCc1ccc(C)o1	-	-	-	0	-
O=C(C1=C(O)C(=O)N(Cc2ccco2)C1c1cccs1)c1cccs1 (stereo not given)	0	0	0	0	-
O=C(NCc1ccc(Cl)cc1)O[C@H]1CC[C@@]23CCCN2C(=O)CCC[C@H]3C1	-	-	-	0	-
CCC(=O)Nc1nnc(-c2cccs2)s1	0	0	0	0	-
CCOC(=O)c1c(NC(=O)CSc2nc3ccccc3s2)sc(C(C)=O)c1C	0	0	0	25	43	RORg counter=0
Cc1ccc(-n2ncc3c(SCc4cccc(C)c4)ncnc32)cc1	0	0	0	0	-
CCOC(=O)c1sc(NC(=O)c2ccc(=O)[nH]c2)nc1C	0	0	0	0	-
CC(C)CCN(C)C1CCN(C(=O)Nc2ccccc2)CC1	-	-	-	0	-
CSCCCNc1nc(C)nc2c1nnn2Cc1ccccc1	-	-	-	0	-
CC(=O)N1CCN(c2ccc(NC(=O)c3ccc4c(c3)OCO4)cc2)CC1	0	0	0	0	-
Cc1[nH]n(C(N)=S)c(=O)c1N=Nc1cc(-c2ccc(Br)cc2)[nH]n1	0	0	0	14	0
Cc1ccc2nc(SCc3ccccc3)c(C=O)c(=O)n2c1	0	0	0	42.1	30.4
N#CCCN(CCC#N)S(=O)(=O)c1ccc(C(=O)Nc2nc(-c3ccccc3)c(C(=O)c3ccccc3)s2)cc1	0	0	0	189	177	RORg counter=4.1
CCn1c2ccccc2n2c(=O)c(=O)n(CC(=O)Nc3ccc(C(C)C)cc3)nc12	0	0	0	31	0
CCC(=O)c1cn(CC(=O)Nc2ccccc2)c2ccccc12	0	0	0	0	-
Cc1ccc(OCC(=O)Nc2ccc(O)c(-c3nc4ccccc4o3)c2)cc1	0	0	0	102.6	38.4	RORg counter=0
CCc1ccc(OCC(=O)NNC(=O)CSc2ncnc3sc(C)c(C)c23)cc1	0	0	0	26	0
O=C([C@@H]1C[C@H]1c1ccccc1)N1CC[C@H]2[C@H](CCCN2Cc2ccccc2)C1	-	-	-	0	-
